From PubChem BioAssay
Many of the other results were omitted from the sample, so hits are more common in it than they were.
Fibroblast inh: blocks proliferation of human lung fibroblasts; LL 47 human lung fibroblast viability, ATP luminescence; active compounds read low; viability, % at 10 µM; 1.1% of 85,000 active; AID 719;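 active = viability at or below 50% in the single dose screen; inactive = viability above 50%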;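 note: compound exposure lasted 72 h before the ATP readout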
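Material: Human LL 47 lung fibroblast cells | Input: 1,150 cells/well | Buffer or medium: IMEM plus 15% FBS | Compound dosing: 0.1% DMSO in all compound wells | Times: Overnight cell rest, 72 h compound treatment at 37 °C | Signal: CellTiter-Glo luminescence measuring cellular ATP | Measure: % viability versus median cells-only luminescence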
HCT116 PTEN-null: suppresses growth of cells with PTEN deletion; AID 827; viability, % at 10 µM; HCT116 PTEN-null viability, CellTiter-Glo, 60 h; active compounds read low; 1.2% of 140,000 active;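 active = viability at or below a set limit, 4 SD under the median of all tested compounds, cut at about 3.7% in these data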;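 note: PTEN knockout HCT116 line with beta catenin targeted HCT116 as companion control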
H69AR growth 86K: growth inhibitors of human H69AR lung tumor cells; H69AR lung tumor viability, ATP luminescence, 72 h; active compounds read low; viability, % at 10 µM; 6% of 85,000 active;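 active = viability at or below 40%; inactive = viability above 40%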;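 note: multidrug resistant small cell line overexpressing MRP-1 efflux transporter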
HCT116 bCat-KO: beta-catenin-lacking colon tumor cell growth suppression. HCT116 beta-catenin knockout viability, CellTiter-Glo, 60 h; active compounds read low. AID 818. viability, % at 10 µM. 1.5% of 140,000 active;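 active = viability at or under a set limit, the compound median less 4 SD, cut at about 6% in these data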
HUVEC inhibit: inhibitors of human endothelial cell proliferation. AID 648. HUVEC proliferation, CellTiter-Glo luminescence, 72 h; active compounds read low. 1.1% of 86,000 active. viability, % at 10 µM (by protocol);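 active = viability at or below 30%; inactive = viability above 30%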
Numbers stand for hits.

For CCOc1ccc(-c2[nH]ncc2Oc2ccccc2OC)c(O)c1 the results were Fibroblast inh inactive, HCT116 PTEN-null inactive, H69AR growth 86K inactive, HCT116 bCat-KO inactive and HUVEC inhibit inactive.
`COc1ccc(Cc2nc3ccccc3n2CC(=O)N/N=C/c2ccc(O)cc2)cc1OC` gave HCT116 PTEN-null inactive and HCT116 bCat-KO inactive.
`CC(C(=O)Nc1ccccc1-c1ccccc1)N1CCCCC1` (centres undefined) gave Fibroblast inh inactive, HCT116 PTEN-null inactive, H69AR growth 86K 2.6, HCT116 bCat-KO inactive and HUVEC inhibit inactive.
O=C(Nc1ccc(F)cc1)c1nc[nH]c1C(=O)Nc1ccccc1[N+](=O)[O-] was read as HCT116 PTEN-null 1.6 and HCT116 bCat-KO 2.8.
`O=C(Nc1cccc(S(=O)(=O)N2CCCCC2)c1)c1ccc2ccccc2n1` gave HCT116 PTEN-null inactive and HCT116 bCat-KO inactive.
`Cc1cc(CN2CCN(CCC#N)CC2)c(O)c(C2(C)CCCCC2)c1` gave Fibroblast inh inactive, HCT116 PTEN-null inactive, H69AR growth 86K 38, HCT116 bCat-KO inactive and HUVEC inhibit inactive.
For O=C(CCCc1nc2ccccc2s1)Nc1nccs1 the results were Fibroblast inh inactive, HCT116 PTEN-null inactive, H69AR growth 86K inactive, HCT116 bCat-KO inactive and HUVEC inhibit inactive.
For COc1ccccc1NC(=O)N(Cc1ccc2c(c1)OCO2)Cc1nc2ccccc2c(=O)[nH]1 the results were Fibroblast inh inactive, HCT116 PTEN-null inactive, H69AR growth 86K 9.4, HCT116 bCat-KO inactive and HUVEC inhibit inactive.
For Cc1cc(C)cc(OCc2nc3ncc(Br)cc3[nH]2)c1 the results were Fibroblast inh 14, H69AR growth 86K 11 and HUVEC inhibit inactive.
Screening Cn1cc([N+](=O)[O-])c(C(=O)Nc2ccc(Br)cn2)n1 returned HCT116 PTEN-null 1.4 and HCT116 bCat-KO 2.7.
Screening Cc1ccc(C)c(SCC(=O)Nc2nnc(-c3ccccc3)o2)c1 returned Fibroblast inh inactive, HCT116 PTEN-null inactive, H69AR growth 86K inactive, HCT116 bCat-KO inactive and HUVEC inhibit inactive.
Screening Cc1ccc(-c2nc3ncccc3o2)cc1NC(=O)Cc1ccc(Cl)cc1 returned Fibroblast inh inactive, HCT116 PTEN-null inactive, H69AR growth 86K inactive, HCT116 bCat-KO inactive and HUVEC inhibit inactive.
`COc1ccc(/C(O)=C/c2nc3ccccc3n(-c3ccccc3)c2=O)cc1` gave Fibroblast inh inactive, HCT116 PTEN-null inactive, H69AR growth 86K 23.5, HCT116 bCat-KO inactive and HUVEC inhibit inactive.
Screening c1ccc(Cc2nnc(-c3ccccc3)o2)cc1 returned Fibroblast inh 9.6, HCT116 PTEN-null inactive, H69AR growth 86K inactive, HCT116 bCat-KO inactive and HUVEC inhibit inactive.
For O=c1cc(-c2ccc(Cl)c(Cl)c2)[nH][nH]1 the results were Fibroblast inh inactive, HCT116 PTEN-null inactive, H69AR growth 86K inactive, HCT116 bCat-KO inactive and HUVEC inhibit inactive.
`CCOC(=O)c1ccc(S(=O)(=O)N2CCN(CC(=O)NC(=O)NC3CCCCC3)CC2)cc1` gave HCT116 PTEN-null inactive, H69AR growth 86K inactive, HCT116 bCat-KO inactive and HUVEC inhibit inactive.
`CCOC(=O)c1c(NC(=O)CN2C(=O)NC(C)(c3ccc(OC(F)F)cc3)C2=O)sc(C)c1C` (centres undefined) gave HCT116 PTEN-null inactive and HCT116 bCat-KO inactive.
O=C(CN1CCCC1)NCC12CC3CC(CC(C3)C1)C2 was read as Fibroblast inh inactive, HCT116 PTEN-null inactive, H69AR growth 86K inactive, HCT116 bCat-KO inactive and HUVEC inhibit inactive.
Screening COc1ccc(-n2c(=S)[nH]c3cc(C(=O)NCCCN4CCCC4=O)ccc3c2=O)cc1 returned Fibroblast inh inactive, HCT116 PTEN-null inactive, H69AR growth 86K inactive, HCT116 bCat-KO 5.2 and HUVEC inhibit inactive.
O=C1c2ccccc2C(Nc2ccc3c(c2)OCCO3)N1Cc1ccccc1 (centres undefined) was read as Fibroblast inh inactive, HCT116 PTEN-null inactive, H69AR growth 86K inactive, HCT116 bCat-KO inactive and HUVEC inhibit inactive.
Screening COc1cc2c(cc1OC)C1(Nc3c-2c(Cc2ccccc2)nn3-c2ccccc2)C(=O)Nc2ccccc21 (centres undefined) returned Fibroblast inh inactive, HCT116 PTEN-null inactive, H69AR growth 86K 25.7, HCT116 bCat-KO inactive and HUVEC inhibit inactive.
`O=C(NC1=NCCS1)c1ccncc1` gave Fibroblast inh inactive, HCT116 PTEN-null inactive, H69AR growth 86K inactive, HCT116 bCat-KO inactive and HUVEC inhibit inactive.
For COC(=O)CC(=O)CSc1nc(C)cc(C)c1C#N the results were Fibroblast inh inactive, HCT116 PTEN-null inactive, H69AR growth 86K inactive, HCT116 bCat-KO inactive and HUVEC inhibit inactive.
COc1ccc(-n2ncc3c(SCC(=O)N4CCN(c5ccccc5OC)CC4)ncnc32)cc1 was read as Fibroblast inh inactive, HCT116 PTEN-null inactive, H69AR growth 86K 23, HCT116 bCat-KO inactive and HUVEC inhibit inactive.
For CCCOc1ccc(C(=O)CCC(=O)OCC(=O)Nc2ccc(Oc3ccccc3)cc2)cc1 the results were HCT116 PTEN-null inactive and HCT116 bCat-KO inactive.
`N#Cc1c(NC(=O)CSc2nc(-c3ccco3)cc(C(F)(F)F)n2)sc2c1CCCC2` gave Fibroblast inh inactive, HCT116 PTEN-null inactive, H69AR growth 86K inactive, HCT116 bCat-KO inactive and HUVEC inhibit inactive.
`CCOC(=O)c1c(C)oc2c1c(C(c1ccncc1)N1CCOCC1)c(O)c1ccccc12` (centres undefined) gave Fibroblast inh inactive, HCT116 PTEN-null inactive, H69AR growth 86K 0.9, HCT116 bCat-KO inactive and HUVEC inhibit inactive.
`Cc1ccc(O)c(NC(=O)CCC2CCCCC2)c1` gave Fibroblast inh inactive, HCT116 PTEN-null inactive, H69AR growth 86K 27, HCT116 bCat-KO inactive and HUVEC inhibit inactive.
For COc1ccc(NC(=O)C2CCCN2S(=O)(=O)c2cccc3cccnc23)c(OC)c1 (centres undefined) the results were Fibroblast inh inactive, HCT116 PTEN-null inactive, H69AR growth 86K inactive, HCT116 bCat-KO inactive and HUVEC inhibit inactive.
`COc1ccc(C2C(C(N)=O)=C(C)Nc3nc(-c4cccc(Cl)c4)nn32)cc1OC` (centres undefined) gave Fibroblast inh inactive, HCT116 PTEN-null inactive, H69AR growth 86K inactive, HCT116 bCat-KO inactive and HUVEC inhibit inactive.
For Cc1cc(N2CCOCC2)n2ncc(-c3ccccc3)c2n1 the results were Fibroblast inh inactive, HCT116 PTEN-null inactive, H69AR growth 86K 27.5, HCT116 bCat-KO inactive and HUVEC inhibit inactive.
`Cc1nn(CC(=O)N/N=C/c2ccc3c(c2)OCO3)c(C)c1Br` gave HCT116 PTEN-null inactive and HCT116 bCat-KO inactive.
For CCOC(=O)c1c(NC(=O)Cc2cccs2)sc(C(=O)NC2CCCC2)c1C the results were Fibroblast inh inactive, HCT116 PTEN-null inactive, H69AR growth 86K 28, HCT116 bCat-KO inactive and HUVEC inhibit inactive.
Screening O=C(CSc1nc2ncc(Br)cc2[nH]1)Nc1ccc2c(c1)OCO2 returned Fibroblast inh inactive, HCT116 PTEN-null inactive, H69AR growth 86K 2.5, HCT116 bCat-KO inactive and HUVEC inhibit inactive.
`COc1cccc(-c2nc(-c3ccc(NC(=O)c4cccnc4)cc3)no2)c1` gave Fibroblast inh inactive, HCT116 PTEN-null inactive, H69AR growth 86K 25.8, HCT116 bCat-KO inactive and HUVEC inhibit inactive.
